Our source for the folding enthalpy and Tm values is the array DNA melting data of Ke et al. (doi:10.1101/2024.01.08.574731).

The nature of series [1]: folding enthalpy; higher = less favourable; fluorescence melt of hairpins on a sequencing array, two-state fit. As to conditions: sodium 0.088 M. An outline of the steps: (§1)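 Melting temperature and folding enthalpy were derived from bootstrapped two-state fits. The fitted temperatures were raised by 9.35 °C to agree with UV melts, and four replicates were combined by inverse variance. The underlying data were Cy3 fluorescence images of library hairpins, with annealed Cy3 and quencher oligos, on a sequenced MiSeq flow cell in 50 mM Na-HEPES pH 8.0, 25 mM NaCl, taken in 2.5 °C steps up to 60 °C, normalised to pre-quench Cy3 and to control constructs.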

A short description of series [2]: melting temperature; fluorescence melt of hairpins on a sequencing array, two-state fit, raised by 9.35 °C to match UV melts. As to conditions: sodium 0.088 M. An outline of the steps: as §1

On to GCGACCGGAAACGATCGC ((((.((....)).)))), for which the folding enthalpy in series [1] is -38.7 kcal/mol. In series [2], the Tm came out at 55 °C.

For the sequence GATCTAGGAAACTAGATC (((((((....))))))), the folding enthalpy in series [1] was -43.1 kcal/mol. For the same sequence, the Tm in series [2] came to 51.9 °C.

As to GTCTCCCGAAAGGGGGAC (((.(((....))).))), in series [1], the folding enthalpy was -32.4 kcal/mol. Also, in series [2], the Tm stood at 65.9 °C.

With GGCCCAGCGAAAGCTGCC (((..(((....)))))), in series [1], the folding enthalpy is -8.49 kcal/mol. For the same sequence, the Tm in series [2] came out at 36 °C.

In the case of GGTTCAGAAATGAACC ((((((....)))))), in series [1], the folding enthalpy is -38.8 kcal/mol. The Tm in series [2] is 54.6 °C.

On to GTCCACGAAAGTGGCGAC ((((((....)))..))), for which the folding enthalpy in series [1] was -13.4 kcal/mol. Moreover, the Tm in series [2] came to 58.8 °C.

For GCGCCAGGAAACCAGCGC ((((..(....)..)))), the folding enthalpy in series [1] is -26.4 kcal/mol. In series [2], the Tm turned out to be 51.4 °C.

Consider GGCAGCGAAAGCTCGCC ((((((....))).))), for which the folding enthalpy in series [1] is -22.5 kcal/mol. The Tm in series [2] was found to be 61.4 °C.

For the sequence GCAATGCGAAAGCTATGC (((..((....))..))), the folding enthalpy in series [1] is -20.4 kcal/mol. Besides, in series [2], the Tm turned out to be 50.6 °C.

For the sequence GACTTTACGAAAGTAGTC (((..(((....)))))), the folding enthalpy in series [1] was -12.9 kcal/mol. The Tm in series [2] is 33.3 °C.

Take GGATATCGAAAGATTCC (((.(((....)))))): in series [1], the folding enthalpy is -25.9 kcal/mol. Further, the Tm in series [2] amounted to 39.5 °C.

For the sequence GTTCCAGGAAACTGGAGC (.(((((....))))).), the folding enthalpy in series [1] is -19.6 kcal/mol. The Tm in series [2] is 47.2 °C.

For the sequence GTTCTGGGAAACCAGAAC (((((((....))))))), the folding enthalpy in series [1] was -42.9 kcal/mol. Moreover, the Tm in series [2] worked out at 60.5 °C.

For GCGTACGAAAGTATACGC ((((((....)))..))), in series [1], the folding enthalpy is -34 kcal/mol. Further, the Tm in series [2] is 51.4 °C.

As for GATCCTCCGAAGGATC ((((((....)))))), the folding enthalpy in series [1] is -16.6 kcal/mol. Besides, in series [2], the Tm is 48.7 °C.

On to GGTTCGGAAACGAACC ((((((....)))))), for which the folding enthalpy in series [1] is -33.2 kcal/mol. In addition, the Tm in series [2] came to 67.3 °C.

Turning to GCAATCGGAAACAATTGC (((((.(....).))))), the folding enthalpy in series [1] was -27.9 kcal/mol. For the same sequence, in series [2], the Tm came out at 38 °C.

GCCGACGAAAGTCAGGC ((((((....))).))): in series [1], the folding enthalpy is -39.5 kcal/mol. The Tm in series [2] was determined as 64.1 °C.

On to GTCTCGTCGAAAGACGAC (((..(((....)))))), for which the folding enthalpy in series [1] is -7.57 kcal/mol. For the same sequence, the Tm in series [2] came to 37 °C.

Consider GGATAGGGAAACCTGTCC (((.(((....))).))), for which, in series [1], the folding enthalpy was -30.9 kcal/mol. Also, in series [2], the Tm amounted to 48.2 °C.

CGGCCCCGGAAACGGCCG (((..(((....)))))): the folding enthalpy in series [1] is -31.9 kcal/mol. The Tm in series [2] came to 54.4 °C.

Regarding GAGTTAGGAAACCAACTC (((((.(....).))))), in series [1], the folding enthalpy was -32.5 kcal/mol. Also, in series [2], the Tm came to 35.4 °C.

As to GATCCGGTTACGGATC ((((((....)))))), the folding enthalpy in series [1] was -36.9 kcal/mol. In addition, the Tm in series [2] worked out at 68.5 °C.

GTTTCTGGAAACAGAGAC ((.((((....)))).)): the folding enthalpy in series [1] is -26.9 kcal/mol. The Tm in series [2] stood at 37.2 °C.

Regarding GATCAATTACTTGATC ((((((....)))))), the folding enthalpy in series [1] is -31.4 kcal/mol. Moreover, the Tm in series [2] stood at 44 °C.

Consider GTCATCGGAAACAATGAC (((((.(....).))))), for which the folding enthalpy in series [1] is -28 kcal/mol. For the same sequence, the Tm in series [2] stood at 36.1 °C.

For CGAACGGAAACGTGTTCG ((((((....)))..))), the folding enthalpy in series [1] is -26.7 kcal/mol. Besides, in series [2], the Tm is 42.6 °C.

On to GATGCCGAAAGGCTCATC ((((((....)))..))), for which, in series [1], the folding enthalpy is -10.4 kcal/mol. The Tm in series [2] was determined as 32.7 °C.

Turning to GTGACCGAAAGGTGACAC ((((((....)))..))), the folding enthalpy in series [1] was -16 kcal/mol. The Tm in series [2] was found to be 42.8 °C.

As for CGGCCGGAAACGGCACCG ((((((....)))..))), in series [1], the folding enthalpy was -8.06 kcal/mol. Besides, in series [2], the Tm was found to be 34.5 °C.

For GTAGCCGAAAGGCTGTAC ((((((....)))..))), in series [1], the folding enthalpy is -9.24 kcal/mol. The Tm in series [2] is 31.2 °C.

Consider GTATTAGAAATAATAC ((((((....)))))), for which the folding enthalpy in series [1] was -22.2 kcal/mol. Besides, the Tm in series [2] amounted to 31.9 °C.

As for GCCCAGCGAAAGCTTCGC ((..(((....)))..)), the folding enthalpy in series [1] was -6.41 kcal/mol. Moreover, the Tm in series [2] is 40.3 °C.

For GATCACGCTGGTGATC ((((((....)))))), the folding enthalpy in series [1] was -42.5 kcal/mol. Further, the Tm in series [2] stood at 58.2 °C.

Regarding GGTGACGGAAACACCACC ((((..(....)..)))), the folding enthalpy in series [1] was -20 kcal/mol. In series [2], the Tm was determined as 34.5 °C.

In the case of GATCGCATAAGCGATC ((((((....)))))), the folding enthalpy in series [1] was -32.5 kcal/mol. The Tm in series [2] is 69.2 °C.

Regarding GTATTCGAAAGAAATAC ((((((....))).))), the folding enthalpy in series [1] was -14.9 kcal/mol. Besides, in series [2], the Tm came out at 34 °C.
